The results in this text go back to ChEMBL document CHEMBL2407047, “Molecular design, synthesis and biological evaluation of 1,4-dihydro-4-oxoquinoline ribonucleosides as TcGAPDH inhibitors with trypanocidal activity” (Bioorg Med Chem Lett, 2013).

As a reminder, the IC50 is the concentration that inhibits the measured activity by half.

Where only a bound is given, the exact number is not on record here.

Data set [1] deals with T1, Glyceraldehyde-3-phosphate dehydrogenase, glycosomal (Trypanosoma cruzi, UniProt P22513). Kind of data set: Inhibition of Trypanosoma cruzi glycosomal GAPDH. The method in brief: (§1)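 Enzyme assays were run by isothermal titration calorimetry (ITC), probing the GAPDH NAD+ cosubstrate site and the active site. Affinity is reported as apparent Ki. Mode of inhibition was judged from how NAD+ and G3P KM and Vmax respond. Kinetic models were compared by second-order Akaike's information criterion.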

The nature of data set [2]: Selectivity index, ratio of C57BL/6 mouse spleen cells to trypomastigotes forms of Trypanosoma cruzi Tulahuen infected in monkey LLC-MK2 cells. The data set is classed as toxicity, cell-based. Particulars: read-out: Selectivity Index.
In a further data set the test system is Trypanosoma cruzi. Kind of data set: Trypanocidal activity against trypomastigotes forms of Trypanosoma cruzi Tulahuen infected in monkey LLC-MK2 cells after 24 hrs by beta-galactosidase reporter assay. The data set is classed as functional. (In a reporter assay the amount or activity of a reporter protein is the signal.)
Data set [3] in a line: Cytotoxicity against C57BL/6 mouse spleen cells after 24 hrs using propidium iodide by flow cytometry. In kind it is cell-based. The method, boiled down:
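Spleen cells were isolated from C57BL/6 mice by mechanical dissociation. They were incubated with compound at 5·10⁶ cells mL⁻¹ for 24 h at 37 °C under 5% CO2, then stained with 10 µg mL⁻¹ propidium iodide and analysed by flow cytometry. Two experiments were run in duplicate; mean plus standard deviation is reported.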
(In general: In flow cytometry, cells or beads pass a laser one at a time.)

Data set [4] addresses T1, Glyceraldehyde-3-phosphate dehydrogenase, glycosomal. Kind of data set: Non-competitive inhibition of Trypanosoma cruzi glycosomal GAPDH active site by ITC method. To be noted: read-out: Ki(app). The method, boiled down:
as §1
A general note: Isothermal titration calorimetry measures the heat released or taken up as one component is titrated into another.

The target is the same in data set [5]. Kind of data set: Competitive inhibition of Trypanosoma cruzi glycosomal GAPDH NAD+ binding site by ITC method. To be noted: read-out: Ki(app). The method, boiled down: as §1
The next data set concerns Saccharomyces cerevisiae. Kind of data set: Cytotoxicity against Saccharomyces cerevisiae by FUN-1 fluorescence assay. In kind it is organism-based. Particulars: in vivo. The method, boiled down: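 Log-phase S. cerevisiae (CBMAI 0194) was grown in LB with 2% glucose and 10 mmol L⁻¹ acetate buffer, pH 5, at 37 °C. Cells were resuspended in NaHEPES pH 7.2 at 10⁷ cells mL⁻¹ and stained with FUN-1 (working solution 200 µmol L⁻¹) for 30 min, with or without compound, in 0.6% DMSO. Fluorescence (excitation 485 nm; emission 530/620 nm) was read every 10 min for 1 h at 37 °C. Viability was taken from the red/green ratio.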

T1 sequence (P22513 whole entry): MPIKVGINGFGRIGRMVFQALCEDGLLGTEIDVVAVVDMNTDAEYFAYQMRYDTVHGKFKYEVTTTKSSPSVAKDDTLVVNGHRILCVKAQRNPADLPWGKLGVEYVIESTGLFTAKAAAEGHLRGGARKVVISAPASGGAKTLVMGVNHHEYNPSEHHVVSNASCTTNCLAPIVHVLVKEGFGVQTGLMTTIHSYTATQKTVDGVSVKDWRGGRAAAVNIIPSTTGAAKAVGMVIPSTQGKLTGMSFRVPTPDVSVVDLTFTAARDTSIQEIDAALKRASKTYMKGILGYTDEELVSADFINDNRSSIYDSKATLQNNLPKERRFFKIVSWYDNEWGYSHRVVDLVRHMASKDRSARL

Take `CCOC(=O)c1cn([C@@H]2O[C@H](COC(=O)c3ccccc3)[C@@H](OC(=O)c3ccccc3)[C@H]2OC(=O)c2ccccc2)c2ccc(Cl)cc2c1=O`: the IC50 in data set [1] is 40.7 µM.
Take `O=C(O)c1cn([C@@H]2O[C@H](CO)[C@@H](O)[C@H]2O)c2cc(Br)ccc2c1=O`: the selectivity ratio in data set [2] was more than 27. The Activity is 18 µmol/L with Trypanosoma cruzi and more than 500 µmol/L in data set [3]. Besides, the Ki in data set [4] was found to be 151 µM; in data set [5], 16 µM.
For `Cc1ccc2c(=O)c(C(=O)O)cn([C@@H]3O[C@H](CO)[C@@H](O)[C@H]3O)c2c1`, the Ki in data set [5] stood at 17.1 µM.
On to `COc1ccc2c(c1)c(=O)c(C(=O)O)cn2[C@@H]1O[C@H](CO)[C@@H](O)[C@H]1O`, for which the selectivity ratio in data set [2] turned out to be 1. Besides, the Activity (in the data set with Trypanosoma cruzi; in data set [3]) was more than 500 µmol/L in each case. The Ki in data set [4] came to 305 µM; in data set [5] it was 18.7 µM.
Turning to `O=C(O)c1cn([C@@H]2O[C@H](CO)[C@@H](O)[C@H]2O)c2ccc(Br)cc2c1=O`, the Activity result in the data set on Saccharomyces cerevisiae is given as “Toxic”. Besides, the Ki in data set [5] is 29.5 µM.
In the case of `Cc1ccc2c(c1)c(=O)c(C(=O)O)cn2[C@@H]1O[C@H](CO)[C@@H](O)[C@H]1O`, the Ki in data set [5] is 57.6 µM.
For the compound `COc1ccc2c(=O)c(C(=O)O)cn([C@@H]3O[C@H](CO)[C@@H](O)[C@H]3O)c2c1`, in the data set on Saccharomyces cerevisiae, the Activity entry is reported as “Toxic”. Moreover, the Ki is 105 µM in data set [4] and 59.5 µM in data set [5].
Turning to `O=C(O)c1cn([C@@H]2O[C@H](CO)[C@@H](O)[C@H]2O)c2ccc(Cl)cc2c1=O`, in data set [5], the Ki worked out at 32.3 µM.
Turning to `O=C(Cn1ccnc1[N+](=O)[O-])NCc1ccccc1` [BENZNIDAZOLE], the selectivity ratio in data set [2] was more than 26. The Activity in the data set on Trypanosoma cruzi was 19 µmol/L; in data set [3], more than 500 µmol/L.
